Source: ChEMBL document CHEMBL5247575 (J Med Chem, 2018)

Assays:
Pseudomonas aeruginosa [1] = assay: Synergistic antibacterial activity against Pseudomonas aeruginosa 795 assessed as meropenem MIC at 8 ug/ml by broth microdilution method; format: functional; details: dose 8 µg/ml
Acinetobacter baumannii [2] = assay: Synergistic antibacterial activity against Acinetobacter baumannii PR408 producing OXA-24/40 assessed as meropenem MIC at 8 ug/ml by broth microdilution method; format: functional; details: dose 8 µg/ml
Acinetobacter baumannii [3] = assay: Synergistic antibacterial activity against Acinetobacter baumannii PR323 producing OXA-24/40 assessed as cefepime MIC at 8 ug/ml by broth microdilution method; format: functional; details: dose 8 µg/ml
Klebsiella pneumoniae [4] = assay: Synergistic antibacterial activity against Klebsiella pneumoniae 1084/1957 producing KPC-3 assessed as cefepime MIC at 4 ug/ml by broth microdilution method; format: functional; details: dose 4 µg/ml
In short: (§1)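 Broth microdilution per CLSI guidelines, using custom frozen panels. […] Each partner drug was also tested alone. MICs were run in triplicate and the modal value is reported.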

Pseudomonas aeruginosa [5] = assay: Synergistic antibacterial activity against Pseudomonas aeruginosa 839 assessed as meropenem MIC at 4 ug/ml by broth microdilution method; format: functional; details: dose 4 µg/ml
Escherichia coli [6] = assay: Synergistic antibacterial activity against Escherichia coli DH10B transfected with pBC SK (-) PDC-3 assessed as cefepime MIC at 4 ug/ml by broth microdilution method; format: functional; details: dose 4 µg/ml; in short: as §1
Klebsiella pneumoniae [7] = assay: Synergistic antibacterial activity against Klebsiella pneumoniae 1315/2198 producing KPC-3 assessed as meropenem MIC at 8 ug/ml by broth microdilution method; format: functional; details: dose 8 µg/ml; in short: as §1
Escherichia coli [8] = assay: Synergistic antibacterial activity against Escherichia coli DH10B transfected with pBC SK (-) OXA-48 assessed as cefepime MIC at 8 ug/ml by broth microdilution method; format: functional; details: dose 8 µg/ml; in short: as §1
Klebsiella pneumoniae [9] = assay: Synergistic antibacterial activity against Klebsiella pneumoniae CAV 1543 producing OXA-48 assessed as meropenem MIC at 8 ug/ml by broth microdilution method; format: functional; details: dose 8 µg/ml
Acinetobacter baumannii [10] = assay: Synergistic antibacterial activity against Acinetobacter baumannii PR420 producing OXA-23/24/40 assessed as cefepime MIC at 4 ug/ml by broth microdilution method; format: functional; details: dose 4 µg/ml
Klebsiella pneumoniae [11] = assay: Synergistic antibacterial activity against Klebsiella pneumoniae 972/1910 producing KPC-3 assessed as cefepime MIC at 8 ug/ml by broth microdilution method; format: functional; details: dose 8 µg/ml
Klebsiella pneumoniae [12] = assay: Synergistic antibacterial activity against Klebsiella pneumoniae 729/1679 producing KPC-3 assessed as meropenem MIC at 8 ug/ml by broth microdilution method; format: functional; details: dose 8 µg/ml; in short: as §1
Klebsiella pneumoniae [13] = assay: Synergistic antibacterial activity against Klebsiella pneumoniae jefferson 1775 producing OXA-48 assessed as cefepime MIC at 8 ug/ml by broth microdilution method; format: functional; details: dose 8 µg/ml
Acinetobacter baumannii [14] = assay: Synergistic antibacterial activity against Acinetobacter baumannii PR408 producing OXA-24/40 assessed as meropenem MIC at 4 ug/ml by broth microdilution method; format: functional; details: dose 4 µg/ml
Klebsiella pneumoniae [15] = assay: Synergistic antibacterial activity against Klebsiella pneumoniae 729/1679 producing KPC-3 assessed as cefepime MIC at 4 ug/ml by broth microdilution method; format: functional; details: dose 4 µg/ml; in short: as §1
Klebsiella pneumoniae [16] = assay: Synergistic antibacterial activity against Klebsiella pneumoniae 440/1360 producing KPC-2 assessed as cefepime MIC at 8 ug/ml by broth microdilution method; format: functional; details: dose 8 µg/ml; in short: as §1
Acinetobacter baumannii [17] = assay: Synergistic antibacterial activity against Acinetobacter baumannii PR420 producing OXA-23/24/40 assessed as cefepime MIC at 8 ug/ml by broth microdilution method; format: functional; details: dose 8 µg/ml
Pseudomonas aeruginosa [18] = assay: Synergistic antibacterial activity against Pseudomonas aeruginosa 776 assessed as cefepime MIC at 4 ug/ml by broth microdilution method; format: functional; details: dose 4 µg/ml
Acinetobacter baumannii [19] = assay: Synergistic antibacterial activity against Acinetobacter baumannii PR440 producing OXA-23/24/40 assessed as meropenem MIC at 8 ug/ml by broth microdilution method; format: functional; details: dose 8 µg/ml
Klebsiella pneumoniae [20] = assay: Synergistic antibacterial activity against Klebsiella pneumoniae jefferson 1775 producing OXA-48 assessed as meropenem MIC at 8 ug/ml by broth microdilution method; format: functional; details: dose 8 µg/ml
Bacteria [21] = assay: Inhibition of bacteria KPC-2 assessed as half life using nitrocefin as substrate
Acinetobacter baumannii [22] = assay: Synergistic antibacterial activity against ADC deleted Acinetobacter baumannii transfected with pWH1266 OXA-23 assessed as meropenem MIC at 4 ug/ml by broth microdilution method; format: functional; details: dose 4 µg/ml
Klebsiella pneumoniae [23] = assay: Synergistic antibacterial activity against Klebsiella pneumoniae CAV 1543 producing OXA-48 assessed as meropenem MIC at 4 ug/ml by broth microdilution method; format: functional; details: dose 4 µg/ml
Bacteria [24] = assay: Inhibition of bacteria PDC-3 assessed as second order rate constant K2/K using nitrocefin as substrate
Acinetobacter baumannii [25] = assay: Synergistic antibacterial activity against Acinetobacter baumannii PR408 producing OXA-24/40 assessed as cefepime MIC at 4 ug/ml by broth microdilution method; format: functional; details: dose 4 µg/ml
Klebsiella pneumoniae [26] = assay: Synergistic antibacterial activity against Klebsiella pneumoniae 1108/1989 producing KPC-3 assessed as meropenem MIC at 4 ug/ml by broth microdilution method; format: functional; details: dose 4 µg/ml; in short: as §1
Acinetobacter baumannii [27] = assay: Synergistic antibacterial activity against Acinetobacter baumannii PR476 producing OXA-24/40 assessed as cefepime MIC at 8 ug/ml by broth microdilution method; format: functional; details: dose 8 µg/ml
Acinetobacter baumannii [28] = assay: Synergistic antibacterial activity against Acinetobacter baumannii PR440 producing OXA-23/24/40 assessed as cefepime MIC at 8 ug/ml by broth microdilution method; format: functional; details: dose 8 µg/ml
Klebsiella pneumoniae [29] = assay: Synergistic antibacterial activity against Klebsiella pneumoniae 1398/2291 producing KPC-3 assessed as meropenem MIC at 4 ug/ml by broth microdilution method; format: functional; details: dose 4 µg/ml; in short: as §1
Klebsiella pneumoniae [30] = assay: Synergistic antibacterial activity against Klebsiella pneumoniae 440/1360 producing KPC-2 assessed as meropenem MIC at 4 ug/ml by broth microdilution method; format: functional; details: dose 4 µg/ml; in short: as §1
Acinetobacter baumannii [31] = assay: Synergistic antibacterial activity against Acinetobacter baumannii PR440 producing OXA-23/24/40 assessed as meropenem MIC at 4 ug/ml by broth microdilution method; format: functional; details: dose 4 µg/ml
Acinetobacter baumannii [32] = assay: Synergistic antibacterial activity against ADC deleted Acinetobacter baumannii transfected with pWH1266 producing OXA-24/40 assessed as cefepime MIC at 8 ug/ml by broth microdilution method; format: functional; details: dose 8 µg/ml
Acinetobacter baumannii [33] = assay: Synergistic antibacterial activity against Acinetobacter baumannii PR359 producing OXA-23 assessed as cefepime MIC at 8 ug/ml by broth microdilution method; format: functional; details: dose 8 µg/ml
Escherichia coli [34] = assay: Synergistic antibacterial activity against Escherichia coli DH10B transfected with pBC SK (-) KPC-3 assessed as meropenem MIC at 8 ug/ml by broth microdilution method; format: functional; details: dose 8 µg/ml
Acinetobacter baumannii [35] = assay: Synergistic antibacterial activity against Acinetobacter baumannii PR381 producing OXA-24/40 assessed as cefepime MIC at 8 ug/ml by broth microdilution method; format: functional; details: dose 8 µg/ml
Acinetobacter baumannii [36] = assay: Synergistic antibacterial activity against Acinetobacter baumannii PR323 producing OXA-24/40 assessed as meropenem MIC at 4 ug/ml by broth microdilution method; format: functional; details: dose 4 µg/ml
Klebsiella pneumoniae [37] = assay: Synergistic antibacterial activity against Klebsiella pneumoniae NY BS producing OXA-232 assessed as meropenem MIC at 8 ug/ml by broth microdilution method; format: functional; details: dose 8 µg/ml
Acinetobacter baumannii [38] = assay: Synergistic antibacterial activity against Acinetobacter baumannii PR474 producing OXA-23/24/40 assessed as meropenem MIC at 8 ug/ml by broth microdilution method; format: functional; details: dose 8 µg/ml

Row | Structure (SMILES) | MIC (Pseudomonas aeruginosa [1]) | MIC (Acinetobacter baumannii [2]) | MIC (Acinetobacter baumannii [3]) | MIC (Klebsiella pneumoniae [4]) | MIC (Pseudomonas aeruginosa [5]) | MIC (Escherichia coli [6]) | MIC (Klebsiella pneumoniae [7]) | MIC (Escherichia coli [8]) | MIC (Klebsiella pneumoniae [9]) | MIC (Klebsiella pneumoniae [11]) | MIC (Klebsiella pneumoniae [12]) | MIC (Klebsiella pneumoniae [13]) | MIC (Acinetobacter baumannii [14]) | MIC (Klebsiella pneumoniae [15]) | MIC (Klebsiella pneumoniae [16]) | MIC (Acinetobacter baumannii [17]) | MIC (Pseudomonas aeruginosa [18]) | MIC (Acinetobacter baumannii [19]) | MIC (Klebsiella pneumoniae [20]) | T1/2 (Bacteria [21]) | other results
1 | O=C(NNC(=O)[C@@H]1CC[C@@H]2CN1C(=O)N2OS(=O)(=O)O)[C@@H]1CCCNC1 [ZIDEBACTAM] | 4 µg/mL | > 16 µg/mL | 4 µg/mL | ≤ 0.12 µg/mL | 0.5 µg/mL | ≤ 0.12 µg/mL | ≤ 0.12 µg/mL | ≤ 0.12 µg/mL | ≤ 0.12 µg/mL | ≤ 0.12 µg/mL | ≤ 0.12 µg/mL | ≤ 0.12 µg/mL | > 16 µg/mL | ≤ 0.12 µg/mL | ≤ 0.12 µg/mL | > 16 µg/mL | 16 µg/mL | > 16 µg/mL | ≤ 0.12 µg/mL | 29 min | MIC (Acinetobacter baumannii [10]): > 16 µg/mL; MIC (Acinetobacter baumannii [22]): > 16 µg/mL; MIC (Klebsiella pneumoniae [23]): ≤ 0.12 µg/mL; K (Bacteria [24]): 4.8 10^5/M/s; MIC (Acinetobacter baumannii [25]): 8 µg/mL; MIC (Klebsiella pneumoniae [26]): ≤ 0.12 µg/mL; MIC (Acinetobacter baumannii [27]): 2 µg/mL; MIC (Acinetobacter baumannii [28]): > 16 µg/mL; MIC (Klebsiella pneumoniae [29]): ≤ 0.12 µg/mL; MIC (Klebsiella pneumoniae [30]): ≤ 0.12 µg/mL; MIC (Acinetobacter baumannii [31]): > 16 µg/mL; MIC (Acinetobacter baumannii [32]): 16 µg/mL; MIC (Acinetobacter baumannii [33]): 16 µg/mL; MIC (Escherichia coli [34]): ≤ 0.12 µg/mL; MIC (Acinetobacter baumannii [35]): 16 µg/mL; MIC (Acinetobacter baumannii [36]): > 16 µg/mL; MIC (Klebsiella pneumoniae [37]): ≤ 0.12 µg/mL; MIC (Acinetobacter baumannii [38]): > 16 µg/mL
2 | O=C(NNC(=O)[C@@H]1CC[C@@H]2CN1C(=O)N2OS(=O)(=O)O)[C@@H]1CCNC1 | ≤ 0.12 µg/mL | > 16 µg/mL | 8 µg/mL | ≤ 0.12 µg/mL | ≤ 0.12 µg/mL | ≤ 0.12 µg/mL | ≤ 0.12 µg/mL | ≤ 0.12 µg/mL | ≤ 0.12 µg/mL | ≤ 0.12 µg/mL | ≤ 0.12 µg/mL | ≤ 0.12 µg/mL | > 16 µg/mL | ≤ 0.12 µg/mL | ≤ 0.12 µg/mL | > 16 µg/mL | 16 µg/mL | > 16 µg/mL | ≤ 0.12 µg/mL | 33 min | MIC (Klebsiella pneumoniae [23]): ≤ 0.12 µg/mL; K (Bacteria [24]): 6.3 10^5/M/s; MIC (Acinetobacter baumannii [25]): 16 µg/mL; MIC (Klebsiella pneumoniae [26]): ≤ 0.12 µg/mL; MIC (Acinetobacter baumannii [27]): 2 µg/mL; MIC (Acinetobacter baumannii [28]): > 16 µg/mL; MIC (Klebsiella pneumoniae [29]): ≤ 0.12 µg/mL; MIC (Klebsiella pneumoniae [30]): ≤ 0.12 µg/mL; MIC (Acinetobacter baumannii [31]): > 16 µg/mL; MIC (Acinetobacter baumannii [32]): 16 µg/mL; MIC (Acinetobacter baumannii [33]): 16 µg/mL; MIC (Escherichia coli [34]): ≤ 0.12 µg/mL; MIC (Acinetobacter baumannii [35]): 16 µg/mL; MIC (Acinetobacter baumannii [36]): > 16 µg/mL; MIC (Klebsiella pneumoniae [37]): ≤ 0.12 µg/mL; MIC (Acinetobacter baumannii [38]): > 16 µg/mL
